Values belong to the compound of their own block, whether it stands above or below them. Calls of active or inactive are those of the source. The rule behind the calls is not given here.
Experiments:
[1] = biological target: T1, Gamma-aminobutyric acid receptor subunit alpha-4/beta-3/gamma-2 (Rattus norvegicus) (UniProt P18508+P28471+P63079); test: Modulation of rat eGFP-fused GABA-A receptor alpha4beta3gamma2 expressed in HEK293 cells at <=1 uM in presence of GABA by patch-clamp assay relative to control; format: cell-based
[2] = biological target: T2, Gamma-aminobutyric acid receptor subunit alpha-1/beta-3/delta (Rattus norvegicus) (UniProt P18506+P62813+P63079); test: Modulation of rat […] GABA-A receptor alpha1beta3delta expressed in HEK293 cells up to 10 uM in presence of GABA by patch-clamp assay relative to control; format: cell-based
How it was run: (§1)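 Rat GABA-A subunits were transiently co-transfected with eGFP into HEK293 cells on coverslips. Fluorescent cells were recorded by whole-cell patch clamp 48 h later; bath pH 7.4, KCl/KOH pipette pH 7.2. Compound was applied at increasing concentrations up to 10 µM with the receptor-specific GABA EC20. Peak currents were fitted logistically for EC50, Hill and % modulation, as mean ± S.E.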

[3] = biological target: T3, Gamma-aminobutyric acid receptor subunit alpha-1/beta-3 (Rattus norvegicus) (UniProt P62813+P63079); test: Modulation of rat […] GABA-A receptor alpha1beta3 expressed in HEK293 cells at <= 10 uM in presence of GABA by patch-clamp assay relative to control; format: cell-based
How it was run: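 Whole-cell patch clamp on eGFP-co-transfected HEK 293 cells expressing rat subunits, recorded 48 h post-transfection. KCl/KOH-based pipette solution, pH 7.2. Rising compound concentrations up to 10 µM co-applied with the receptor-specific GABA EC20. Peak currents fitted to a logistic function giving EC50, Hill coefficient and % modulation, mean ± S.E. of n experiments.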

[4] = biological target: T4, Gamma-aminobutyric acid receptor subunit alpha-6/beta-3/delta (Rattus norvegicus) (UniProt P18506+P30191+P63079); test: Displacement of [3H]EBOB from rat GABA-A receptor alpha6beta3delta expressed in HEK293 cell membranes at 10 uM after 90 mins by liquid scintillation counting analysis relative to control
How it was run: (§2)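 Crude membranes from HEK 293 cells transiently Ca-phosphate-transfected with rat subunit cDNAs, harvested at 48 h. Membranes (150-200 µg protein) incubated with 3 nM [3H]EBOB in 50 mM Tris/citrate pH 7.3 plus 0.2 M NaCl. Compound up to 10 µM, final DMSO 0.1%, no GABA, 90 min at 21 °C. Bound radioligand collected by GF/C filtration and counted by scintillation.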

[5] = biological target: T5, Gamma-aminobutyric acid receptor subunit alpha-1/beta-3/gamma-2 (Rattus norvegicus) (UniProt P18508+P62813+P63079); test: Modulation of rat eGFP-fused GABA-A receptor alpha1beta3gamma2 expressed in HEK293 cells at <= 1 uM in presence of GABA by patch-clamp assay relative to control; format: cell-based
[6] = biological target: T6, Gamma-aminobutyric acid receptor subunit alpha-4/beta-3/delta (Rattus norvegicus) (UniProt P18506+P28471+P63079); test: Modulation of rat […] GABA-A receptor alpha4beta3delta expressed in HEK293 cells up to 10 uM in presence of GABA by patch-clamp assay relative to control; format: cell-based; how it was run: as §1
[7] = biological target: Gamma-aminobutyric acid receptor subunit alpha-4/beta-3/delta (Rattus norvegicus, UniProt P18506+P28471+P63079); test: Modulation of rat […] GABA-A receptor alpha4beta3delta expressed in HEK293 cells in presence of GABA by patch-clamp assay; format: cell-based; how it was run: as §1
Chain of Gamma-aminobutyric acid receptor subunit alpha-4/beta-3/delta (P18506 whole entry): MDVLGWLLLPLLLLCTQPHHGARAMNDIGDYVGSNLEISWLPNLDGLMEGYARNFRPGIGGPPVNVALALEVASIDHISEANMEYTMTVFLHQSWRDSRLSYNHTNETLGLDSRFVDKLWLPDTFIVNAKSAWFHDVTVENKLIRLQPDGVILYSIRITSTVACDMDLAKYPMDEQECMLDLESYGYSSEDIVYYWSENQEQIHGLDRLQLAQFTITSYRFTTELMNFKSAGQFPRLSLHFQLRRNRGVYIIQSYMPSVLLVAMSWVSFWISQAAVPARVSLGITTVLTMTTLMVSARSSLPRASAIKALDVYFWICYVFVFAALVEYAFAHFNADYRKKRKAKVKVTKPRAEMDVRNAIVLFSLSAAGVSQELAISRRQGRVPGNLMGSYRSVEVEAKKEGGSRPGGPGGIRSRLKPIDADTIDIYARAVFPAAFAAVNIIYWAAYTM
Chain of Gamma-aminobutyric acid receptor subunit alpha-4/beta-3/delta (P28471 whole entry): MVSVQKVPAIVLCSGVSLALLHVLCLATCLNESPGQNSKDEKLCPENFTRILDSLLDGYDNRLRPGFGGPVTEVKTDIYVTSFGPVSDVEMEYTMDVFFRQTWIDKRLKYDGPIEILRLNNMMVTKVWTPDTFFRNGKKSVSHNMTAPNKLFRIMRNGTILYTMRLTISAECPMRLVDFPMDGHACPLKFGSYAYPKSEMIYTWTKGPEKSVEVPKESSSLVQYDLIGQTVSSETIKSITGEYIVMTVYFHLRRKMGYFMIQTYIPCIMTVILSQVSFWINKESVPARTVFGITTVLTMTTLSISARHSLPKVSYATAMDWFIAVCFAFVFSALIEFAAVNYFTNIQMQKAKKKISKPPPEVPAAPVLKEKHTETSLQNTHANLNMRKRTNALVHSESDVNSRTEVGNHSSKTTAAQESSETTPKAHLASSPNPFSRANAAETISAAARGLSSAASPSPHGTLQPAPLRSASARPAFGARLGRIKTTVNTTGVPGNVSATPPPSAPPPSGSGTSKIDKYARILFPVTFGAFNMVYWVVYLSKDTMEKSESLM
Chain of Gamma-aminobutyric acid receptor subunit alpha-4/beta-3/delta (P63079 whole entry): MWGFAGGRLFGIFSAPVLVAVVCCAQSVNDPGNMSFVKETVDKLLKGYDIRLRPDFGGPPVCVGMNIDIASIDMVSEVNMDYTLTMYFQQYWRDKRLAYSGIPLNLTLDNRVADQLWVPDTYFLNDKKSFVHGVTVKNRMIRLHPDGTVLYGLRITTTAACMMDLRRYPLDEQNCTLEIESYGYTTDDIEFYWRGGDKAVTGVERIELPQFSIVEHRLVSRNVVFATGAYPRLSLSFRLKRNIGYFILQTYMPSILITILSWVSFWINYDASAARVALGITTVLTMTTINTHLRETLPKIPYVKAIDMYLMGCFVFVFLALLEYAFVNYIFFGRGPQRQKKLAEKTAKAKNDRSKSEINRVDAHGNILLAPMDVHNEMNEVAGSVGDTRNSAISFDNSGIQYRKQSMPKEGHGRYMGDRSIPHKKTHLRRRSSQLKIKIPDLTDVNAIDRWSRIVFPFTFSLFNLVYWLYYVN

[8] = biological target: T7, Gamma-aminobutyric acid receptor subunit alpha-6/beta-3 (Rattus norvegicus) (UniProt P30191+P63079); test: Modulation of rat […] GABA-A receptor alpha6beta3 expressed in HEK293 cells up to 10 uM in presence of GABA by patch-clamp assay relative to control; format: cell-based; how it was run: as §1
[9] = biological target: T8, Gamma-aminobutyric acid receptor subunit alpha-6/beta-3/gamma-2 (Rattus norvegicus) (UniProt P18508+P30191+P63079); test: Modulation of rat eGFP-fused GABA-A receptor alpha6beta3gamma2 expressed in HEK293 cells at <= 1 uM in presence of GABA by patch-clamp assay relative to control; format: cell-based
[10] = biological target: Gamma-aminobutyric acid receptor subunit alpha-1/beta-3/delta (Rattus norvegicus, UniProt P18506+P62813+P63079); test: Modulation of rat […] GABA-A receptor alpha1beta3delta expressed in HEK293 cells in presence of GABA by patch-clamp assay; format: cell-based; how it was run: as §1
Chain of Gamma-aminobutyric acid receptor subunit alpha-1/beta-3/delta (P18506 whole entry, the tested form may be a part): as the sequence (P18506 whole entry) above
Chain of Gamma-aminobutyric acid receptor subunit alpha-1/beta-3/delta (P62813 whole entry, the tested form may be a part): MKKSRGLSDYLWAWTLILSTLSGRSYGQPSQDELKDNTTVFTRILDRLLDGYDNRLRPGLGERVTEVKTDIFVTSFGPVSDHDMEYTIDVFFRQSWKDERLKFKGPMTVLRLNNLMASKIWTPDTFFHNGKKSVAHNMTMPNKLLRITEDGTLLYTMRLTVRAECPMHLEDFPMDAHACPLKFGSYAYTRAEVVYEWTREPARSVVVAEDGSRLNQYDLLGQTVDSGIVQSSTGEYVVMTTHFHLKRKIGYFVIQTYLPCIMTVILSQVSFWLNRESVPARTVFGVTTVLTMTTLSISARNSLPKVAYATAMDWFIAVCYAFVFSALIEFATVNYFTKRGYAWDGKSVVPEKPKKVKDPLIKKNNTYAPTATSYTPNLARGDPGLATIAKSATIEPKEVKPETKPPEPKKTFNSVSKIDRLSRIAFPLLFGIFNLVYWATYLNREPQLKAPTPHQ
Chain of Gamma-aminobutyric acid receptor subunit alpha-1/beta-3/delta (P63079 whole entry, the tested form may be a part): as the sequence (P63079 whole entry) above

[11] = biological target: T9, Gamma-aminobutyric acid receptor subunit alpha-4/beta-3 (Rattus norvegicus) (UniProt P28471+P63079); test: Modulation of rat eGFP-fused GABA-A receptor alpha4beta3 expressed in HEK293 cells at <= 1 uM in presence of GABA by patch-clamp assay relative to control; format: cell-based
[12] = biological target: T10, Gamma-aminobutyric acid receptor subunit alpha-6/beta-3/delta (Rattus norvegicus, UniProt P18506+P30191+P63079); test: Displacement of [3H]EBOB from rat GABA-A receptor alpha6beta3delta expressed in HEK293 cell membranes after 90 mins by liquid scintillation counting analysis; how it was run: as §2
T10 sequence (P18506 whole entry): as the sequence (P18506 whole entry) above
T10 sequence (P30191 whole entry): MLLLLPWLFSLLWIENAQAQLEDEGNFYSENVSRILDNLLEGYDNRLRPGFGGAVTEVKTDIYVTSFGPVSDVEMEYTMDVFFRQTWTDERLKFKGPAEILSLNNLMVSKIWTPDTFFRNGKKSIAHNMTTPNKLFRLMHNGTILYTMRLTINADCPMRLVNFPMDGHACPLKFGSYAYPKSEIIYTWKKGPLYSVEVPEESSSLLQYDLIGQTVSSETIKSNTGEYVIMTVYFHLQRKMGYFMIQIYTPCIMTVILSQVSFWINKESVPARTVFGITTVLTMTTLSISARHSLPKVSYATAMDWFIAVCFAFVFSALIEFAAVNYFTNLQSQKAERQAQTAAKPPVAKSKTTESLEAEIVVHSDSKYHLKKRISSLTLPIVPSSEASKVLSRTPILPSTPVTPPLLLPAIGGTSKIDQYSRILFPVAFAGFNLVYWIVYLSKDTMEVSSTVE
T10 sequence (P63079 whole entry): as the sequence (P63079 whole entry) above

[13] = biological target: T4, Gamma-aminobutyric acid receptor subunit alpha-6/beta-3/delta (Rattus norvegicus); test: Displacement of [3H]EBOB from rat GABA-A receptor alpha6beta3delta expressed in HEK293 cell membranes up to 10 uM after 90 mins by liquid scintillation counting analysis relative to control; how it was run: as §2
[14] = biological target: T7, Gamma-aminobutyric acid receptor subunit alpha-6/beta-3 (Rattus norvegicus); test: Displacement of [3H]EBOB from rat GABA-A receptor alpha6beta3 expressed in HEK293 cell membranes up to 10 uM after 90 mins by liquid scintillation counting analysis relative to control; how it was run: as §2
[15] = biological target: T8, Gamma-aminobutyric acid receptor subunit alpha-6/beta-3/gamma-2 (Rattus norvegicus); test: Displacement of [3H]EBOB from rat GABA-A receptor alpha6beta3gamma2 expressed in HEK293 cell membranes up to 10 uM after 90 mins by liquid scintillation counting analysis relative to control; how it was run: as §2
[16] = biological target: T7, Gamma-aminobutyric acid receptor subunit alpha-6/beta-3 (Rattus norvegicus); test: Displacement of [3H]EBOB from rat GABA-A receptor alpha6beta3 expressed in HEK293 cell membranes at 10 uM after 90 mins by liquid scintillation counting analysis relative to control; how it was run: as §2
[17] = biological target: T8, Gamma-aminobutyric acid receptor subunit alpha-6/beta-3/gamma-2 (Rattus norvegicus); test: Displacement of [3H]EBOB from rat GABA-A receptor alpha6beta3gamma2 expressed in HEK293 cell membranes at 10 uM after 90 mins by liquid scintillation counting analysis relative to control; how it was run: as §2
[18] = biological target: T6, Gamma-aminobutyric acid receptor subunit alpha-4/beta-3/delta (Rattus norvegicus); test: Displacement of [3H]EBOB from rat GABA-A receptor alpha4beta3delta expressed in HEK293 cell membranes up to 10 uM after 90 mins by liquid scintillation counting analysis relative to control; how it was run: as §2
[19] = biological target: T2, Gamma-aminobutyric acid receptor subunit alpha-1/beta-3/delta (Rattus norvegicus); test: Displacement of [3H]EBOB from rat GABA-A receptor alpha1beta3delta expressed in HEK293 cell membranes at 10 uM after 90 mins by liquid scintillation counting analysis relative to control; how it was run: as §2
[20] = biological target: GABA A receptor alpha-6/beta-2/gamma-2 (Rattus norvegicus) (UniProt P18508+P30191+P63138); test: Displacement of [3H]EBOB from rat GABA-A receptor alpha6beta2gamma2 expressed in HEK293 cell membranes at 10 uM after 90 mins by liquid scintillation counting analysis relative to control; how it was run: as §2
[21] = biological target: T1, Gamma-aminobutyric acid receptor subunit alpha-4/beta-3/gamma-2 (Rattus norvegicus); test: Displacement of [3H]EBOB from rat GABA-A receptor alpha4beta3gamma2 expressed in HEK293 cell membranes up to 10 uM after 90 mins by liquid scintillation counting analysis relative to control; how it was run: as §2
Rattus norvegicus = species on record: Rattus norvegicus; test: Selectivity ratio of IC50 for rat GABA-A receptor alpha6beta3delta expressed in HEK293 cells to IC50 for rat GABA-A receptor alpha6beta2delta expressed in HEK293 cells; format: cell-based
[22] = biological target: Gamma-aminobutyric acid receptor subunit alpha-6/beta-2/delta (Rattus norvegicus, UniProt P18506+P30191+P63138); test: Displacement of [3H]EBOB from rat GABA-A receptor alpha6beta2delta expressed in HEK293 cell membranes after 90 mins by liquid scintillation counting analysis; how it was run: as §2
Chain of Gamma-aminobutyric acid receptor subunit alpha-6/beta-2/delta (P18506 whole entry): as the sequence (P18506 whole entry) above
Chain of Gamma-aminobutyric acid receptor subunit alpha-6/beta-2/delta (P30191 whole entry): as the sequence (P30191 whole entry) above
Chain of Gamma-aminobutyric acid receptor subunit alpha-6/beta-2/delta (P63138 whole entry): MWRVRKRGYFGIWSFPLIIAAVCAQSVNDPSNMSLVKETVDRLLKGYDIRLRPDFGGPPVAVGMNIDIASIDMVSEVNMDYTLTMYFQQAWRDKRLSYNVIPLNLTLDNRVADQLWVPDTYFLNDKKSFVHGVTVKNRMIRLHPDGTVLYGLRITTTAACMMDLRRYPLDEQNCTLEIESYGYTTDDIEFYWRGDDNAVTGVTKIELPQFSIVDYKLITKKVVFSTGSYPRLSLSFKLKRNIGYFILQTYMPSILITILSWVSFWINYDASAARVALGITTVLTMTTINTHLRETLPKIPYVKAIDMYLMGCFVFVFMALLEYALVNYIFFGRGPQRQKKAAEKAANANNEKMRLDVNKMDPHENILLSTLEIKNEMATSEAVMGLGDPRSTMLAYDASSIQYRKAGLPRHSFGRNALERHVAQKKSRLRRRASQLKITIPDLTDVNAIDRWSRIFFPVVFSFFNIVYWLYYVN

[23] = biological target: Gamma-aminobutyric acid receptor subunit alpha-6/beta-2 (Rattus norvegicus) (UniProt P30191+P63138); test: Displacement of [3H]EBOB from rat GABA-A receptor alpha6beta2 expressed in HEK293 cell membranes up to 10 uM after 90 mins by liquid scintillation counting analysis relative to control; how it was run: as §2
[24] = biological target: Gamma-aminobutyric acid receptor subunit alpha-6/beta-2 (Rattus norvegicus, UniProt P30191+P63138); test: Displacement of [3H]EBOB from rat GABA-A receptor alpha6beta2 expressed in HEK293 cell membranes after 90 mins by liquid scintillation counting analysis; how it was run: as §2
Chain of Gamma-aminobutyric acid receptor subunit alpha-6/beta-2 (P30191 whole entry): as the sequence (P30191 whole entry) above
Chain of Gamma-aminobutyric acid receptor subunit alpha-6/beta-2 (P63138 whole entry): as the sequence (P63138 whole entry) above

[25] = biological target: T4, Gamma-aminobutyric acid receptor subunit alpha-6/beta-3/delta (Rattus norvegicus); test: (§3) Displacement of [3H]EBOB from rat GABA-A receptor alpha6beta3delta expressed in HEK293 cell membranes after 90 mins in presence of GABA by liquid scintillation counting analysis
[26] = biological target: T10, Gamma-aminobutyric acid receptor subunit alpha-6/beta-3/delta; test: as §3
[27] = biological target: T3, Gamma-aminobutyric acid receptor subunit alpha-1/beta-3 (Rattus norvegicus); test: Displacement of [3H]EBOB from rat GABA-A receptor alpha1beta3 expressed in HEK293 cell membranes at 10 uM after 90 mins by liquid scintillation counting analysis relative to control; how it was run: as §2
[28] = biological target: T5, Gamma-aminobutyric acid receptor subunit alpha-1/beta-3/gamma-2 (Rattus norvegicus); test: Displacement of [3H]EBOB from rat GABA-A receptor alpha1beta3gamma2 expressed in HEK293 cell membranes at 10 uM after 90 mins by liquid scintillation counting analysis relative to control; how it was run: as §2
[29] = biological target: Gamma-aminobutyric acid receptor subunit alpha-6/beta-2/delta (Rattus norvegicus) (UniProt P18506+P30191+P63138); test: Displacement of [3H]EBOB from rat GABA-A receptor alpha6beta2delta expressed in HEK293 cell membranes up to 10 uM after 90 mins by liquid scintillation counting analysis relative to control; how it was run: as §2
[30] = biological target: T11, Gamma-aminobutyric acid receptor subunit alpha-6/beta-3/gamma-2 (Rattus norvegicus, UniProt P18508+P30191+P63079); test: (§4) Displacement of [3H]EBOB from rat GABA-A receptor alpha6beta3gamma2 expressed in HEK293 cell membranes after 90 mins in presence of GABA by liquid scintillation counting analysis
T11 sequence (P18508 whole entry): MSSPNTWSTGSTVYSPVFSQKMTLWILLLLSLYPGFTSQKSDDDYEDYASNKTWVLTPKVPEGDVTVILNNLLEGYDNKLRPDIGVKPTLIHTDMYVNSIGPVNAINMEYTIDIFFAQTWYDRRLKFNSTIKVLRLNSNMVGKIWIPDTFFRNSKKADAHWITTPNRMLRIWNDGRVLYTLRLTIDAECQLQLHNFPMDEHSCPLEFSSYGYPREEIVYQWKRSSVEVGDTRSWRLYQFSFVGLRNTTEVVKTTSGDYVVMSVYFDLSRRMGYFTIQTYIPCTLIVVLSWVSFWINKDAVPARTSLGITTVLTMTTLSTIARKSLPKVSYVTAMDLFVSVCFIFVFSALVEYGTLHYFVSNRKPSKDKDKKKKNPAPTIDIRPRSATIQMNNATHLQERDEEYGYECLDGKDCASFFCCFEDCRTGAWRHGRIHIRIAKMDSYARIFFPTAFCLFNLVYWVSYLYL
T11 sequence (P30191 whole entry): as the sequence (P30191 whole entry) above
T11 sequence (P63079 whole entry): as the sequence (P63079 whole entry) above

[31] = biological target: T8, Gamma-aminobutyric acid receptor subunit alpha-6/beta-3/gamma-2 (Rattus norvegicus); test: as §4
[32] = biological target: T9, Gamma-aminobutyric acid receptor subunit alpha-4/beta-3 (Rattus norvegicus); test: Displacement of [3H]EBOB from rat GABA-A receptor alpha4beta3 expressed in HEK293 cell membranes up to 10 uM after 90 mins by liquid scintillation counting analysis relative to control; how it was run: as §2
[33] = biological target: T7, Gamma-aminobutyric acid receptor subunit alpha-6/beta-3 (Rattus norvegicus); test: (§5) Displacement of [3H]EBOB from rat GABA-A receptor alpha6beta3 expressed in HEK293 cell membranes after 90 mins in presence of GABA by liquid scintillation counting analysis
[34] = biological target: T12, Gamma-aminobutyric acid receptor subunit alpha-6/beta-3 (Rattus norvegicus, UniProt P30191+P63079); test: as §5
T12 sequence (P30191 whole entry): as the sequence (P30191 whole entry) above
T12 sequence (P63079 whole entry): as the sequence (P63079 whole entry) above

[35] = biological target: T11, Gamma-aminobutyric acid receptor subunit alpha-6/beta-3/gamma-2; test: Displacement of [3H]EBOB from rat GABA-A receptor alpha6beta3gamma2 expressed in HEK293 cell membranes after 90 mins by liquid scintillation counting analysis; how it was run: as §2
[36] = biological target: T12, Gamma-aminobutyric acid receptor subunit alpha-6/beta-3; test: Displacement of [3H]EBOB from rat GABA-A receptor alpha6beta3 expressed in HEK293 cell membranes after 90 mins by liquid scintillation counting analysis; how it was run: as §2

- IC50 [12]: 1000 nM
- Imax [13]: 38%
- inhibition [14]: inactive
- inhibition [15]: inactive
Compound: O=C(Nc1c(-c2cccs2)nc2c(Br)cc(Br)cn12)c1ccc(OCCCF)cc1

- inhibition [16]: inactive
- Imax [4]: 37%
- Imax [17]: 15%
Compound: O=C(Nc1c(-c2cccs2)nc2c(Br)cc(Br)cn12)c1ccc(OCCF)cc1

- Imax [16]: 11%
- IC50 [12]: 760 nM
- inhibition [18]: inactive
- inhibition [19]: inactive
- Imax [13]: 53%
- inhibition [20]: inactive
- inhibition [17]: inactive
- inhibition [21]: inactive
- IC50 [22]: 270 nM
- Imax [23]: 33%
- IC50 [24]: 740 nM
- Imax [25]: 55%
- IC50 [26]: 490 nM
- inhibition [27]: inactive
- inhibition [28]: inactive
- Imax [29]: 55%
- IC50 [30]: 1280 nM
- Imax [31]: 44%
- inhibition [32]: inactive
- Imax [33]: 57%
- IC50 [34]: 1290 nM
Compound: O=C(Nc1c(-c2cccs2)nc2c(Br)cc(Br)cn12)c1ccc(OCCCCF)cc1
- Ratio IC50 (Rattus norvegicus): 3

- IC50 [35]: 5.51 µM
- IC50 [12]: 860 nM
- Imax [13]: 71%
- IC50 [36]: 2500 nM
- Imax [14]: 46%
- Imax [15]: 24%
Compound: CCCCOc1ccc(C(=O)Nc2c(-c3cccs3)nc3c(Br)cc(Br)cn23)cc1

Second part, the compound before the results:

Compound: O=C(Nc1c(-c2cccs2)nc2ccccn12)c1ccc(Cl)cc1
- Activity [1]: inactive
- Activity [2]: 213%
- Activity [3]: inactive
- Imax [4]: 20%
- Activity [5]: inactive
- Activity [6]: 231%
- EC50 [7]: 970 nM
- Activity [8]: 588%
- Activity [9]: inactive
- EC50 [10]: 860 nM
- Activity [11]: inactive

Compound: O=C(Nc1c(-c2cccs2)nc2ccccn12)c1ccc(OCc2ccccc2)cc1
- inhibition [16]: inactive
- Imax [4]: 54%
- inhibition [17]: inactive

Compound: O=C(Nc1c(-c2cccs2)nc2c(Br)cc(Br)cn12)c1ccc(F)cc1
- IC50 [35]: 3.39 µM
- IC50 [12]: 1200 nM
- Imax [13]: 87%
- IC50 [36]: 3060 nM
- Imax [14]: 91%
- Imax [15]: 103%
